Activity calls are given as the source filed them. The rule behind the calls is not given here.
Legend:
[1] = biological target: T1, Gamma-aminobutyric acid receptor subunit alpha-2 (Homo sapiens) (UniProt P47869); experiment: Maximum percent potentiation against gamma-aminobutyric acid (GABA) A receptor, alpha 2; settings: Xenopus laevis
T1 sequence (whole entry): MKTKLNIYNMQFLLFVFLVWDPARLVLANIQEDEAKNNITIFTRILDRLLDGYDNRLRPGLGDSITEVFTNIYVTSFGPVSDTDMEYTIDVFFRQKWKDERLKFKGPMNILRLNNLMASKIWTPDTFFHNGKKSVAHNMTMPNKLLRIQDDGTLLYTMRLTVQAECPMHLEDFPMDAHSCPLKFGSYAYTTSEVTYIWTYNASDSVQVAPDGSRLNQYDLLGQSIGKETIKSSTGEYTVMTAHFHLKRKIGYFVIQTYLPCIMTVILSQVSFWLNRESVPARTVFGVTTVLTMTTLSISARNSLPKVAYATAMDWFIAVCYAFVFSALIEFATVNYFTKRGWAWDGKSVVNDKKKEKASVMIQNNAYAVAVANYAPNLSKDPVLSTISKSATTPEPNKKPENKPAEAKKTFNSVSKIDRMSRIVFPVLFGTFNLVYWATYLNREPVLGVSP
Summary of the method: (§1)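 Xenopus laevis oocytes were injected with human cRNA for the α, β and γ subunits needed to express each receptor subtype (α1, α2, α3 or α5). Electrophysiological recording was used to read potentiation, and the effective concentration and maximal percent potentiation were derived from it.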

Rattus norvegicus [2] = species on record: Rattus norvegicus; experiment: Rat behavioral spontaneous Locomotor Activity; assay type: functional
Summary of the method: (§2)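 Male Sprague-Dawley rats received the test drug iv in 50% aqueous PEG-400, which also served as the control vehicle. They were then placed in an automated activity monitor, and movement time, total distance and vertical activity were recorded over 15 min. Each drug was compared against vehicle, and NS marks a difference that was not significant.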

[3] = biological target: T2, Gamma-aminobutyric acid receptor subunit alpha-1 (Homo sapiens) (UniProt P14867); experiment: Maximum percent potentiation against gamma-aminobutyric acid (GABA) A receptor, alpha 1; settings: Xenopus laevis; summary of the method: as §1
T2 sequence (whole entry): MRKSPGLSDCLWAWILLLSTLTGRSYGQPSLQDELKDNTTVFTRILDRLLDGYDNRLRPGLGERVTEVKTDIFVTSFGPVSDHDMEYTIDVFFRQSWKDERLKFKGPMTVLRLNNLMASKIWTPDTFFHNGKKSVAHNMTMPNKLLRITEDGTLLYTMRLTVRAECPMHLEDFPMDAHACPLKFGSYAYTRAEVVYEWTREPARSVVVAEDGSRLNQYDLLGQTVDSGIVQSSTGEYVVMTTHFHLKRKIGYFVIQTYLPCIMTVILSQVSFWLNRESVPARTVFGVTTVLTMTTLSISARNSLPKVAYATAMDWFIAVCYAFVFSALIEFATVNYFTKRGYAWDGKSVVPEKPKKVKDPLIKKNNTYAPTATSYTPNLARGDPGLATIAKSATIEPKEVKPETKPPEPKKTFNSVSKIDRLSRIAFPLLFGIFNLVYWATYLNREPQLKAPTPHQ

[4] = biological target: GABA-A receptor; anion channel (Rattus norvegicus) (UniProt O09028+P15431+P18506+P18508+P19969+P20236+P23574+P23576+P28471+P28473+P30191+P62813+P63079+P63138+Q91ZM7+Q9ES14); experiment: Binding affinity by displacement of [3H]flumazenil from rat cortex homogenates; Not active; assay type: functional
Summary of the method: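 Displacement of [3H]flumazenil from rat cortex homogenates. […] Values are averages (±SD); some analogues were run once as a single set of triplicates. NA means an IC50 was not achieved at the highest dose tested.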

[5] = biological target: T3, Gamma-aminobutyric acid receptor subunit alpha-5 (Homo sapiens) (UniProt P31644); experiment: Maximum percent potentiation against gamma-aminobutyric acid (GABA) A receptor, alpha 5; settings: Xenopus laevis; summary of the method: as §1
T3 sequence (whole entry): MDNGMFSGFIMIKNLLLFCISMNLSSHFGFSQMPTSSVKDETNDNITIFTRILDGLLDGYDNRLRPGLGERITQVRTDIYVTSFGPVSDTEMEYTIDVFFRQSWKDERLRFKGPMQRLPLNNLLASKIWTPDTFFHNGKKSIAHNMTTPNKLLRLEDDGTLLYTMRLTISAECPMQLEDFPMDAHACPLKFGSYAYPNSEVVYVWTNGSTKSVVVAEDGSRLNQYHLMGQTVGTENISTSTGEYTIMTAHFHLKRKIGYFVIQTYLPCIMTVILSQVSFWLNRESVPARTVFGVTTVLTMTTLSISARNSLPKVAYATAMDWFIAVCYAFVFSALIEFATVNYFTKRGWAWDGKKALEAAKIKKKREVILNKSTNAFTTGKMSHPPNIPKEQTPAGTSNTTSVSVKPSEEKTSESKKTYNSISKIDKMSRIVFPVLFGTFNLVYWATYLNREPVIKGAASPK

[6] = biological target: T4, Gamma-aminobutyric acid receptor subunit alpha-3 (Homo sapiens) (UniProt P34903); experiment: Maximum percent potentiation against gamma-aminobutyric acid (GABA) A receptor, alpha 3; settings: Xenopus laevis; summary of the method: as §1
T4 sequence (whole entry): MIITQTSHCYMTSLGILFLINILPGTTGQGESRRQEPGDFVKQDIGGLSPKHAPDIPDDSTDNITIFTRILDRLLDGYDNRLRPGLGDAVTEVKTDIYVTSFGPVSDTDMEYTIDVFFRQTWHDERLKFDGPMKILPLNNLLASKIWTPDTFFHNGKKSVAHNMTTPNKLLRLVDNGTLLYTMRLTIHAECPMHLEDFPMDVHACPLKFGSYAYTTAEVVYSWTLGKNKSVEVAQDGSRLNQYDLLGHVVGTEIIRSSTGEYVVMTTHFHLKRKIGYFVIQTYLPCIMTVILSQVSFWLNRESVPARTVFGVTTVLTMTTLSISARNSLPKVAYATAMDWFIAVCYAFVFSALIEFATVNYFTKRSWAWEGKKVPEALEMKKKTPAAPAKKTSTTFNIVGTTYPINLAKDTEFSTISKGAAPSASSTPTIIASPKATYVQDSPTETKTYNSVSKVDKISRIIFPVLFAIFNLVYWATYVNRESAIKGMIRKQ

[7] = biological target: T5, Gamma-aminobutyric acid receptor subunit alpha-5 (Homo sapiens, UniProt P31644); experiment: Effective concentration against Gamma-aminobutyric acid A receptor, alpha 5; set-up: species or system Xenopus laevis; summary of the method: as §1
T5 sequence (P31644 whole entry): T3 sequence (whole entry)

[8] = biological target: T6, Gamma-aminobutyric acid receptor subunit alpha-1 (Homo sapiens, UniProt P14867); experiment: Effective concentration against gamma-aminobutyric acid (GABA) A receptor, alpha 1; set-up: species or system Xenopus laevis; summary of the method: as §1
T6 sequence (P14867 whole entry): T2 sequence (whole entry)

[9] = biological target: GABA-A receptor; anion channel; experiment: Binding affinity was determined by displacement of [3H]flumazenil from rat cortex homogenates; assay type: functional
Summary of the method: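 Displacement of [3H]flumazenil from rat cortex homogenates. Values are averages (±SD); some analogues were run once as a single set of triplicates. NA means an IC50 was not achieved at the highest dose tested.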

[10] = biological target: T7, Gamma-aminobutyric acid receptor subunit alpha-3 (Homo sapiens, UniProt P34903); experiment: Effective concentration against gamma-aminobutyric acid (GABA) A receptor, alpha 3; set-up: species or system Xenopus laevis; summary of the method: as §1
T7 sequence (P34903 whole entry): T4 sequence (whole entry)

Rattus norvegicus [11] = species on record: Rattus norvegicus; experiment: Rat behavioral spontaneous Locomotor Activity; Not significant.; assay type: functional, organism-based; summary of the method: as §2
[12] = biological target: T8, Gamma-aminobutyric acid receptor subunit alpha-2 (Homo sapiens, UniProt P47869); experiment: Effective concentration against gamma-aminobutyric acid (GABA) A receptor, alpha 2; set-up: species or system Xenopus laevis; summary of the method: as §1
T8 sequence (P47869 whole entry): T1 sequence (whole entry)

| SMILES | Activity [1] | minimum effective dose on locomotor activity (Rattus norvegicus [2]) | Activity [3] | NA [4] | Activity [5] | OMNI med (Rattus norvegicus [2]) | Activity [6] | EC50 [7] | EC50 [8] | Ki [9] | EC50 [10] | NS (Rattus norvegicus [11]) | EC50 [12] |
| --- | --- | --- | --- | --- | --- | --- | --- | --- | --- | --- | --- | --- | --- |
| Oc1nc2c(c3nc(-c4cccc(F)c4)cn13)CN(Cc1ccccc1)CC2 | 81% | 2 mg/kg | 92% |  |  |  |  |  |  |  |  |  |  |
| COc1ccc(-c2cn3c(O)nc4c(c3n2)CN(C(=O)c2ccccc2)CC4)cc1 |  |  |  | inactive |  |  |  |  |  |  |  |  |  |
| Cc1ccc(-c2nc3ccc(C)cn3c2CC(=O)N(C)C)cc1 [ZOLPIDEM] | 291% |  | 322% |  | < 20% | 0.25 mg/kg | 700% | > 3000 nM |  |  |  |  |  |
| Oc1nc2c(c3nc(-c4ccccc4F)cn13)CN(Cc1ccncc1)CC2 | 42% |  | 17% |  | 0% |  | 58% |  | 53 nM | 0.9 nM | 33 nM | inactive | 99 nM |
| CCC(=O)N1CCc2nc(O)n3cc(-c4ccc(OC)cc4)nc3c2C1 |  |  |  | inactive |  |  |  |  |  |  |  |  |  |
| COc1ccc(-c2cn3c(O)nc4c(c3n2)CN(Cc2ccccc2)CC4)cc1 | 142% | 0.06 mg/kg | 122% |  |  |  |  |  |  |  |  |  |  |
| O=C(c1ccccc1)N1CCc2nc(O)n3cc(-c4cccc(Cl)c4)nc3c2C1 |  |  |  | inactive |  |  |  |  |  |  |  |  |  |
| Cc1nnc2n1-c1ccc(Cl)cc1C(c1ccccc1)=NC2 [ALPRAZOLAM] | 333% |  | 327% |  | 206% | 0.125 mg/kg | 774% | 10 nM | 37 nM | 3.3 nM | 69 nM |  | 12 nM |
| CCCCN1CCc2nc(O)n3cc(-c4ccccc4F)nc3c2C1 | 86% |  | 70% |  | 4% |  | 72% | 291 nM | 258 nM | 7.3 nM | 394 nM |  | 247 nM |
| Oc1nc2c(c3nc(-c4ccccc4F)cn13)CN(Cc1cccnc1)CC2 | 78% | 0.5 mg/kg | 29% |  | 0% |  | 81% |  |  |  |  |  |  |
| Oc1nc2c(c3nc(-c4ccccc4F)cn13)CNCC2 |  |  |  | inactive |  |  |  |  |  |  |  |  |  |
| Cc1ccc(-c2cn3c(O)nc4c(c3n2)CN(Cc2ccccc2)CC4)cc1 | 94% |  | 62% |  | 17% |  | 174% | 650 nM | 266 nM | 43 nM | 3830 nM |  | 1180 nM |
| Oc1nc2c(c3nc(-c4ccccc4F)cn13)CN(Cc1cccs1)CC2 | 54% |  | 50% |  | 49% |  | 96% | 375 nM | 107 nM | 0.5 nM | 367 nM |  | 67 nM |
| Oc1nc2c(c3nc(-c4ccc(F)cc4)cn13)CN(Cc1ccccc1)CC2 | 155% | 1 mg/kg | 186% |  |  |  |  |  |  |  |  |  |  |
| O=c1[nH]c2c(c3nc(-c4ccccc4F)cn13)CN(CC1CCCCC1)CC2 |  |  |  |  |  |  |  | 231 nM | 127 nM | 0.9 nM | 213 nM |  | 202 nM |
| O=c1[nH]c2c(c3nc(-c4ccccc4F)cn13)CN(Cc1ccccc1)CC2 |  |  |  |  |  |  |  | 74 nM | 18 nM | 1.3 nM | 20 nM |  | 20 nM |
| CCCCCC(=O)N1CCc2nc(O)n3cc(-c4ccccc4F)nc3c2C1 |  |  |  | inactive |  |  |  |  |  |  |  |  |  |
| Oc1nc2c(c3nc(-c4ccccc4F)cn13)CN(CC1CC1)CC2 | 36% |  | 31% |  | 7% |  | 28% | 94 nM | 135 nM | 30 nM | 424 nM |  | 1160 nM |

From ChEMBL document CHEMBL1135642, “Synthesis and biological evaluation of 7,8,9,10-tetrahydroimidazo[1,2-c]pyrido[3,4-e]pyrimdin-5(6H)-ones as functionally selective ligands of the benzodiazepine receptor site on the GABA(A) receptor” (J Med Chem, 2002)
